Measurements reported in ChEMBL document CHEMBL4229399, “Discovery and optimization of aspartate aminotransferase 1 inhibitors to target redox balance in pancreatic ductal adenocarcinoma” (Bioorg Med Chem Lett, 2018).
Calls of active or inactive are those of the source. The calls are words filed in the database; no cut-off is given here.

How the values were obtained:
[1] = target: T1, Aspartate aminotransferase, cytoplasmic (Homo sapiens, UniProt P17174); assay: Inhibition of GOT1 (unknown origin) using aspartate and alpha-ketoglutarate as substrate after 20 mins by MDH1 enzyme-coupled fluorescence assay
T1 sequence (P17174 whole entry): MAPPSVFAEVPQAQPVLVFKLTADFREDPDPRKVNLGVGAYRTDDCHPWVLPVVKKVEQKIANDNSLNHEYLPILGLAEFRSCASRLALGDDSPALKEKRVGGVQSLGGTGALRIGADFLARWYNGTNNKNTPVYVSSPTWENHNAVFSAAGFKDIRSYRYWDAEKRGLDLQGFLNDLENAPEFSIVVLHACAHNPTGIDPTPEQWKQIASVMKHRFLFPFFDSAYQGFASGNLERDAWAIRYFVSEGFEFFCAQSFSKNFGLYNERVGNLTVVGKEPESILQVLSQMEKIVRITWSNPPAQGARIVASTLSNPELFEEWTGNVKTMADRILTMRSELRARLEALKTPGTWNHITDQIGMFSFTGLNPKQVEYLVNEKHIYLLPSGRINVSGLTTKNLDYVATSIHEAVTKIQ
Procedure, shortened: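 Oxaloacetate from GOT1 (~1 nM) is reduced by MDH1 (0.3 µg/mL final) using NADH (250 µM final). Loss of NADH fluorescence is read at 340/445 nm. Substrates aspartate 4 mM and alpha-ketoglutarate 0.5 mM. Buffer: 100 mM HEPES, 100 mM KCl. Incubated 20 min at 37 °C. Mean of n = 3.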

[2] = test system: Mus musculus; assay: AUC (0 to 24 hrs) in CD-1 mouse at 20 mg/kg administered via oral gavage by LC-MS/MS analysis; format: ADME, organism-based; parameters: time < 24 hr, dose 20 mg/kg, route oral; conditions: in vivo
Procedure, shortened: (§1)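 Female CD1 mice, 9 weeks old, oral gavage at 20 mg/kg (5 mL/kg). Fasted overnight, with food returned after the 4-h bleed. Blood sampled retro-orbitally at 0.5, 1, 4, 8 and 24 h, n = 3 per time point. Plasma separated by centrifugation and frozen at -80 °C. Drug level quantified by LC/MS/MS from analyte peak area.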

[3] = target: T1, Aspartate aminotransferase, cytoplasmic; assay: Inhibition of GOT1 (unknown origin) using aspartate and alpha-ketoglutarate as substrate after 20 mins by GLOX enzyme-coupled fluorescence assay
Procedure, shortened: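 GOT1 (~1 nM, set per purification for a 20 min linear reaction) with aspartate 4 mM and alpha-ketoglutarate 0.5 mM (KM levels). Glutamate is turned over by GLOX (80 nM), and the H2O2 drives HRP (0.05 U/mL) oxidation of Amplex Red (15 µg/mL). Buffer: 100 mM HEPES, 100 mM KCl. Run 20 min at 37 °C; resorufin fluorescence read at 530/550 nm.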

[4] = Cmax in CD-1 mouse at 20 mg/kg administered via oral gavage by LC-MS/MS analysis; format: ADME, organism-based; parameters: dose 20 mg/kg, route oral; conditions: in vivo; procedure, shortened: as §1
[5] = Half life in CD-1 mouse at 20 mg/kg administered via oral gavage by LC-MS/MS analysis; format: ADME, organism-based; conditions: in vivo; procedure, shortened: as §1
[6] = Stability in mouse plasma assessed as parent compound remaining after 4 hrs; format: ADME, cell-free; conditions: read-out: Stability

Structure (SMILES) | IC50 [1] [µM] | further results
Cc1cc(C)cc(NC(=O)N2CCN(c3cccc4[nH]ccc34)CC2)c1 | 64 | 
Cc1cccc(NC(=O)N2CCN(c3cccc4[nH]ccc34)CC2)c1 | > 100 | 
O=C(NCCc1c[nH]c2ccccc12)Nc1ccccc1-c1ccccc1 | 34 | 
CC(C)CNC(=O)N1CCN(c2cccc3[nH]ccc23)CC1 | > 100 | 
O=C(Nc1ccc(Cc2ccccc2)cc1)N1CCN(c2cccc3[nH]ccc23)CC1 | > 100 | 
O=C(Nc1cccc(Cl)c1Cl)N1CCN(c2cccc3[nH]ccc23)CC1 | > 100 | 
O=C(Nc1ccc(Cl)cc1Cl)N1CCN(c2cccc3[nH]ccc23)CC1 | 56 | 
COc1ccc(NC(=O)N2CCN(c3cccc4[nH]ccc34)CC2)cc1 | 25 | 
O=C(Nc1cccc(Cl)c1)N1CCN(c2cccc3[nH]ccc23)CC1 | 52 | 
O=C(Nc1ccc(C(F)(F)F)cc1)N1CCN(c2ccncc2)CC1 | > 100 | 
CS(=O)(=O)N1CCN(C(=O)Nc2ccccc2)CC1 | > 100 | 
Cc1ccc(NC(=O)N2CCN(c3cccc4[nH]ccc34)CC2)c(C)c1 | > 100 | 
CC(=O)N1CCN(C(=O)Nc2ccccc2)CC1 | > 100 | 
Cc1ccc(N2CCN(C(=O)Nc3ccccc3)CC2)c2cc[nH]c12 | 41 | 
O=C(Nc1ccc2scnc2c1)N1CCN(c2cccc3[nH]ccc23)CC1 | 76 | 
COc1cccc(NC(=O)N2CCN(c3cccc4[nH]ccc34)CC2)c1 | > 100 | 
N#Cc1ccc(NC(=O)N2CCN(c3cccc4[nH]ccc34)CC2)cc1 | 21 | 
Cc1cccc(C)c1NC(=O)N1CCN(c2cccc3[nH]ccc23)CC1 | > 100 | 
O=C(Nc1ccccc1)N1CCN(c2cccc3ncccc23)CC1 | > 100 | 
O=C(NCCc1c[nH]c2ccccc12)Nc1ccc(Cl)cc1Cl | 32 | 
CC(C)N1CCN(C(=O)Nc2ccccc2)CC1 | > 100 | 
COc1ccc(OC)c(NC(=O)N2CCN(c3cccc4[nH]ccc34)CC2)c1 | > 100 | 
Cc1ccccc1NC(=O)N1CCN(c2cccc3[nH]ccc23)CC1 | > 100 | 
COc1cccc(N2CCN(C(=O)Nc3ccccc3)CC2)c1 | > 100 | 

Structure (SMILES) | IC50 [1] [µM] | further results
Cc1ccc(C)c(NC(=O)N2CCN(c3cccc4[nH]ccc34)CC2)c1 | > 100 | 
O=C(Nc1ccccc1)N1CCN(Cc2cncs2)CC1 | > 100 | 
COc1cc(NC(=O)N2CCN(c3cccc4[nH]ccc34)CC2)cc(OC)c1 | > 100 | 
O=C(NCCc1c[nH]c2ccccc12)Nc1ccccc1 | > 100 | 
O=C(OCc1ccccc1)N1CCN(c2cccc3[nH]ccc23)CC1 | > 100 | 
COc1c(C)cccc1NC(=O)N1CCN(c2cccc3[nH]ccc23)CC1 | > 100 | 
O=C(NCCc1c[nH]c2ccccc12)Nc1ccc(Cl)c(Cl)c1 | 36 | 
Cc1ccc(NC(=O)N2CCN(c3cccc4[nH]ccc34)CC2)cc1C | > 100 | 
O=C(Nc1cccc2ncsc12)N1CCN(c2cccc3[nH]ccc23)CC1 | > 100 | 
O=C(Nc1cc(Cl)cc(Cl)c1)N1CCN(c2cccc3[nH]ccc23)CC1 | 22 | 
O=C(Nc1ccc(OC(F)(F)F)cc1)N1CCN(c2cccc3[nH]ccc23)CC1 | 36 | 
Cc1cccc(NC(=O)N2CCN(c3cccc4[nH]ccc34)CC2)c1C | > 100 | 
CNC(=O)N1CCN(c2cccc3[nH]ccc23)CC1 | > 100 | 
O=C(Nc1cccnc1)N1CCN(c2cccc3[nH]ccc23)CC1 | > 100 | 
Cc1ccc(NC(=O)N2CCN(c3cccc4[nH]ccc34)CC2)cc1 | > 100 | 
Cc1ccc2[nH]ccc2c1N1CCN(C(=O)Nc2ccccc2)CC1 | > 100 | 
COc1ccc(N2CCN(C(=O)Nc3ccccc3)CC2)cc1 | > 100 | 
CC(=O)c1ccc(NC(=O)N2CCN(c3cccc4[nH]ccc34)CC2)cc1 | 16 | 
O=C(Nc1c(Cl)cccc1Cl)N1CCN(c2cccc3[nH]ccc23)CC1 | > 100 | 
O=C(Nc1cc(Cl)ccc1Cl)N1CCN(c2cccc3[nH]ccc23)CC1 | > 100 | 
O=C(Nc1ccccc1)N1CCN(c2cccc3[nH]ncc23)CC1 | > 100 | 
O=C(NCc1ccccc1)N1CCN(c2cccc3[nH]ccc23)CC1 | > 100 | 
O=C(Nc1ccccc1)N1CCN(c2cccc3cnccc23)CC1 | > 100 | 
O=C(Nc1ccccc1C(F)(F)F)N1CCN(c2cccc3[nH]ccc23)CC1 | > 100 | 

Structure (SMILES) | IC50 [1] [µM] | further results
O=C(Nc1ccccc1)N1CCN(c2ccncc2)CC1 | > 100 | 
CCN1CCN(C(=O)Nc2ccccc2)CC1 | > 100 | 
O=C(Cc1ccccc1)N1CCN(c2cccc3[nH]ccc23)CC1 | > 100 | 
O=C(Nc1cccc(Oc2ccccc2)c1)N1CCN(c2cccc3[nH]ccc23)CC1 | 39 | 
O=C(Nc1ccccc1)N1CCN(c2cccc3[nH]ccc23)CC1 | 85 | AUC [2]: 11734 ng·h/mL; inhibition [3]: Active; Cmax [4]: 4130 ng/mL; half-life [5]: 42 min; remaining at 4 h [6]: > 95%
O=C(Nc1ccncn1)N1CCN(c2cccc3[nH]ccc23)CC1 | > 100 | 
O=C(Nc1ccccc1)N1CCN(c2ccc(Cl)c3[nH]ccc23)CC1 | > 100 | 
O=C(NCc1ccc(Cl)cc1)N1CCN(c2cccc3[nH]ccc23)CC1 | > 100 | 
O=C(c1ccccc1)N1CCN(c2cccc3[nH]ccc23)CC1 | > 100 | 
O=C(NCCc1c[nH]c2ccccc12)Nc1ccc(Cl)cc1 | 36 | 
O=C(Nc1cccc(C(F)(F)F)c1)N1CCN(c2ccncc2)CC1 | > 100 | 
O=C(Nc1ccnnc1)N1CCN(c2cccc3[nH]ccc23)CC1 | > 100 | 
O=C(NCCc1c[nH]c2ccccc12)Nc1ccc(C(F)(F)F)cc1 | 39 | 
Cc1cc(N2CCN(C(=O)Nc3ccccc3)CC2)c2cc[nH]c2c1 | > 100 | 
O=C(Nc1ccc(C(F)(F)F)cc1)N1CCN(c2cccc3[nH]ccc23)CC1 | 16 | 
O=C(Nc1ccc(Cl)cc1)N1CCN(c2ccncc2)CC1 | > 100 | 
N#Cc1ccccc1NC(=O)N1CCN(c2cccc3[nH]ccc23)CC1 | > 100 | 
CN1CCN(C(=O)Nc2ccccc2)CC1 | > 100 | 
O=C(NCCc1c[nH]c2ccccc12)Nc1cccc(Br)c1 | 28 | 
O=C(CCc1ccccc1)N1CCN(c2cccc3[nH]ccc23)CC1 | > 100 | 
O=C(NCCc1c[nH]c2ccccc12)Nc1ccc(OC(F)(F)F)cc1 | 63 | 
O=C(CCC(=O)Nc1c[nH]c2ccccc12)Nc1ccccc1 | > 100 | 
O=C(Nc1ccc(Cl)cc1)N1CCN(c2cccc3[nH]ccc23)CC1 | 8.2 | 
O=C(NCCc1c[nH]c2ccccc12)Nc1cccc(C(F)(F)F)c1 | 62 | 

Structure (SMILES) | IC50 [1] [µM] | further results
O=C(Nc1ccncc1)N1CCN(c2cccc3[nH]ccc23)CC1 | > 100 | 
O=C(Nc1ccccc1Cl)N1CCN(c2cccc3[nH]ccc23)CC1 | > 100 | 
COc1ccccc1NC(=O)N1CCN(c2cccc3[nH]ccc23)CC1 | > 100 | 
O=C(Nc1cncnc1)N1CCN(c2cccc3[nH]ccc23)CC1 | > 100 | 
COc1ccc(NC(=O)N2CCN(c3cccc4[nH]ccc34)CC2)c(OC)c1 | > 100 | 
CC(C)NC(=O)N1CCN(c2cccc3[nH]ccc23)CC1 | > 100 | 
CNC(=O)c1ccc(NC(=O)N2CCN(c3cccc4[nH]ccc34)CC2)cc1 | > 100 | 
O=C(Nc1cccc(C(F)(F)F)c1)N1CCN(c2cccc3[nH]ccc23)CC1 | 14 | 
COc1ccccc1N1CCN(C(=O)Nc2ccccc2)CC1 | > 100 | 
COc1cccc(OC)c1NC(=O)N1CCN(c2cccc3[nH]ccc23)CC1 | > 100 | 
O=C(NCCc1c[nH]c2ccccc12)Nc1ccc(Br)cc1 | 67 | 
O=C(Nc1ccc2ncccc2c1)N1CCN(c2cccc3[nH]ccc23)CC1 | > 100 | 
N#Cc1cccc(NC(=O)N2CCN(c3cccc4[nH]ccc34)CC2)c1 | > 100 | 
CNC(=O)c1cccc(NC(=O)N2CCN(c3cccc4[nH]ccc34)CC2)c1 | > 100 | 
O=C(Nc1ccccc1)N1CCN(c2ccccc2)CC1 | > 100 | 
O=C(Nc1ccc(Br)cc1)N1CCN(c2cccc3[nH]ccc23)CC1 | 16 | 
COc1ccc(NC(=O)N2CCN(c3cccc4[nH]ccc34)CC2)cc1OC | > 100 | 
O=C(Nc1ccccc1)N1CCN(c2cc(Cl)cc3[nH]ccc23)CC1 | 46 | 
O=C(Nc1ccccn1)N1CCN(c2cccc3[nH]ccc23)CC1 | > 100 | 
O=C(c1ccccc1)c1ccc(NC(=O)N2CCN(c3cccc4[nH]ccc34)CC2)cc1 | 43 | 
O=C(Nc1cccc2cccnc12)N1CCN(c2cccc3[nH]ccc23)CC1 | > 100 | 
